Assay results from ChEMBL document CHEMBL4270616, “Asymmetrical meta-methoxylated diarylpentanoids: Rational design, synthesis and anti-cancer evaluation in-vitro” (Eur J Med Chem, 2018).
Calls of active or inactive are those of the source.

What was measured:
A549 = assay: Cytotoxicity against human A549 cells after 72 hrs by MTT assay; format: functional, cell-based; settings: A549, 72 h
Procedure, shortened: (§1)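 Tumour lines kept in DMEM with 10% FBS and 1% penicillin/streptomycin at 37°C, 5% CO2. Seeded at 1500-5000 cells/well by doubling time and size, 24 h, then compound in DMSO-containing medium (final DMSO 0.1%) for 72 h. MTT (5 mg/mL) 4 h at 37°C, DMSO solubilisation, absorbance at 570 nm.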

[1] = Cytotoxicity against human EJ28 cells after 72 hrs by MTT assay; format: functional, cell-based; settings: EJ-28, 72 h; procedure, shortened: as §1
HT-1080 [2] = assay: Cytotoxicity against human HT1080 cells after 72 hrs by MTT assay; format: functional, cell-based; settings: HT-1080, 72 h; procedure, shortened: as §1
SW-620 [3] = assay: Cytotoxicity against human SW620 cells assessed as inhibition of cell proliferation at 20 uM after 72 hrs by MTT assay relative to control; format: functional; settings: SW-620, 72 h
Procedure, shortened: (§2)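 Single-concentration screen at 20 μM with 72 h exposure in DMEM with 10% FBS, final DMSO 0.1%. Read-out was MTT (5 mg/mL, 4 h, 37°C), DMSO solubilisation and absorbance at 570 nm, expressed as percent inhibition. Lines reaching a threshold percentage went on to IC50 determination.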

HT-1080 [4] = assay: Cytotoxicity against human HT1080 cells assessed as inhibition of cell proliferation at 20 uM after 72 hrs by MTT assay relative to control; format: functional; settings: HT-1080, 72 h; procedure, shortened: as §2
SW-620 [5] = assay: Anticlonogenic activity against human SW620 cells assessed as colony formation at 2.5 to 5 uM after 10 days by crystal violet staining based imaging analysis (reference value: 100%); format: functional
Procedure, shortened: (§3)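 SW620 cells seeded at 1000 cells/well in DMEM, left overnight at 37°C, 5% CO2, then exposed to compound for ten days with drug-containing medium renewed every three days. Cells were PBS-washed, fixed in 4% paraformaldehyde for 15 min, stained with 0.5% (w/v) crystal violet for 10 min, air-dried, photographed, and colonies quantified by image analysis.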

SW-620 [6] = assay: Inhibition of colony formation in human SW620 cells at 1.25 to 5 uM after 10 days by crystal violet staining based assay; format: functional, cell-based
Procedure, shortened: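 SW620 cells seeded at 1000 cells/well in DMEM and incubated overnight at 37°C, 5% CO2. Compound-containing medium was given for ten days and renewed every three days. Cells were then washed with PBS, fixed 15 min in 4% paraformaldehyde, stained 10 min with 0.5% (w/v) crystal violet, washed, air-dried and photographed. Colony formation was quantified from the images.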

SW-620 [7] = assay: Anticlonogenic activity against human SW620 cells assessed as colony formation at 0.3125 uM after 10 days by crystal violet staining based imaging analysis (reference value: 100%); format: functional; procedure, shortened: as §3
SW-620 [8] = assay: Anticlonogenic activity against human SW620 cells assessed as colony formation at 0.625 uM after 10 days by crystal violet staining based imaging analysis (reference value: 100%); format: functional; procedure, shortened: as §3
SW-620 [9] = assay: Cell cycle arrest in human SW620 cells assessed as accumulation at G2/M phase at 1.25 uM after 24 hrs by propidium iodide staining based flow cytometry (reference value: 19%); format: functional
SW-620 [10] = assay: Induction of apoptosis in human SW620 cells assessed as live cells at 1.25 uM after 24 hrs by Annexin V-FITC/propidium iodide staining based flow cytometry (reference value: 97.03%); format: functional
SW-620 [11] = assay: Induction of apoptosis in human SW620 cells assessed as late apoptotic cells at 1.25 uM after 24 hrs by Annexin V-FITC/propidium iodide staining based flow cytometry (reference value: 0.43%); format: functional
SW-620 [12] = assay: Induction of apoptosis in human SW620 cells assessed as late apoptotic cells at 2.5 uM after 24 hrs by Annexin V-FITC/propidium iodide staining based flow cytometry (reference value: 0.43%); format: functional
SW-620 [13] = assay: Induction of apoptosis in human SW620 cells assessed as necrotic cells at 2.5 uM after 24 hrs by Annexin V-FITC/propidium iodide staining based flow cytometry (reference value: 0.15%); format: functional
SW-620 [14] = assay: Induction of apoptosis in human SW620 cells assessed as live cells at 5 uM after 24 hrs by Annexin V-FITC/propidium iodide staining based flow cytometry (reference value: 97.03%); format: functional
SW-620 [15] = assay: Induction of apoptosis in human SW620 cells assessed as early apoptotic cells at 5 uM after 24 hrs by Annexin V-FITC/propidium iodide staining based flow cytometry (reference value: 2.35%); format: functional
SW-620 [16] = assay: Induction of apoptosis in human SW620 cells assessed as necrotic cells at 10 uM after 24 hrs by Annexin V-FITC/propidium iodide staining based flow cytometry (reference value: 0.15%); format: functional
SW-620 [17] = assay: Induction of apoptosis in human SW620 cells assessed as late apoptotic cells at 1.25 uM after 48 hrs by Annexin V-FITC/propidium iodide staining based flow cytometry (reference value: 0.2%); format: functional
SW-620 [18] = assay: Induction of apoptosis in human SW620 cells assessed as necrotic cells at 1.25 uM after 48 hrs by Annexin V-FITC/propidium iodide staining based flow cytometry (reference value: 0.23%); format: functional
SW-620 [19] = assay: Induction of apoptosis in human SW620 cells assessed as live cells at 2.5 uM after 48 hrs by Annexin V-FITC/propidium iodide staining based flow cytometry (reference value: 96.26%); format: functional
SW-620 [20] = assay: Induction of apoptosis in human SW620 cells assessed as early apoptotic cells at 2.5 uM after 48 hrs by Annexin V-FITC/propidium iodide staining based flow cytometry (reference value: 2.75%); format: functional
SW-620 [21] = assay: Induction of apoptosis in human SW620 cells assessed as late apoptotic cells at 2.5 uM after 48 hrs by Annexin V-FITC/propidium iodide staining based flow cytometry (reference value: 0.2%); format: functional
SW-620 [22] = assay: Induction of apoptosis in human SW620 cells assessed as live cells at 5 uM after 48 hrs by Annexin V-FITC/propidium iodide staining based flow cytometry (reference value: 96.26%); format: functional
SW-620 [23] = assay: Induction of apoptosis in human SW620 cells assessed as necrotic cells at 10 uM after 48 hrs by Annexin V-FITC/propidium iodide staining based flow cytometry (reference value: 0.23%); format: functional
SW-620 [24] = assay: Induction of apoptosis in human SW620 cells assessed as live cells at 1.25 uM after 72 hrs by Annexin V-FITC/propidium iodide staining based flow cytometry (reference value: 97.34%); format: functional
SW-620 [25] = assay: Induction of apoptosis in human SW620 cells assessed as live cells at 2.5 uM after 72 hrs by Annexin V-FITC/propidium iodide staining based flow cytometry (reference value: 97.34%); format: functional
SW-620 [26] = assay: Induction of apoptosis in human SW620 cells assessed as early apoptotic cells at 2.5 uM after 72 hrs by Annexin V-FITC/propidium iodide staining based flow cytometry (reference value: 2.1%); format: functional
SW-620 [27] = assay: Induction of apoptosis in human SW620 cells assessed as live cells at 10 uM after 72 hrs by Annexin V-FITC/propidium iodide staining based flow cytometry (reference value: 97.34%); format: functional
SW-620 [28] = assay: Induction of apoptosis in human SW620 cells assessed as late apoptotic cells at 10 uM after 72 hrs by Annexin V-FITC/propidium iodide staining based flow cytometry (reference value: 0.29%); format: functional
SW-620 [29] = assay: Induction of apoptosis in human SW620 cells after 24 to 72 hrs by Annexin V-FITC/propidium iodide staining based flow cytometry; format: functional, cell-based

| Structure (SMILES) | IC50 (A549) | IC50 [1] | IC50 (HT-1080 [2]) | inhibition at 20 µM (SW-620 [3]) | inhibition at 20 µM (HT-1080 [4]) | Activity (SW-620 [5]) | inhibition (SW-620 [6]) | Activity (SW-620 [7]) | Activity (SW-620 [8]) | Activity (SW-620 [9]) | Activity (SW-620 [10]) | Activity (SW-620 [11]) | Activity (SW-620 [12]) | Activity (SW-620 [13]) | Activity (SW-620 [14]) | Activity (SW-620 [15]) | Activity (SW-620 [16]) | Activity (SW-620 [17]) | Activity (SW-620 [18]) | Activity (SW-620 [19]) | other results |
| --- | --- | --- | --- | --- | --- | --- | --- | --- | --- | --- | --- | --- | --- | --- | --- | --- | --- | --- | --- | --- | --- |
| COc1ccc(/C=C2\CCC/C(=C\c3cc(OC)c(OC)c(OC)c3)C2=O)cc1OC | 2.9 µM | 1.7 µM | 1.1 µM | > 50% | > 50% | 0% | Active | 93.6% | 84.6% | 20% | 89.83% | 0.31% | 1% | 0.27% | 55.03% | 40.26% | 0.82% | 0.37% | 0.2% | 79.03% | Activity (SW-620 [20]): 12.28%; Activity (SW-620 [21]): 6.7%; Activity (SW-620 [22]): 26.23%; Activity (SW-620 [23]): 1.3%; Activity (SW-620 [24]): 34.33%; Activity (SW-620 [25]): 66.34%; Activity (SW-620 [26]): 14.37%; Activity (SW-620 [27]): 2.37%; Activity (SW-620 [28]): 94.51%; Activity (SW-620 [29]): Dose-dependent effect |
| COc1ccc(/C=C2\CCC/C(=C\c3cccc(O)c3)C2=O)cc1OC | 4.3 µM | 1.8 µM | 1.7 µM | > 50% | > 50% | 0% | Active | 97.9% | 93.4% | 24% | 96.2% | 0.31% | 0.64% | 0.2% | 73.65% | 23.28% | 0.23% | 0.92% | 0.41% | 91.27% | Activity (SW-620 [20]): 4.43%; Activity (SW-620 [21]): 3.83%; Activity (SW-620 [22]): 36.63%; Activity (SW-620 [23]): 1.06%; Activity (SW-620 [24]): 92.34%; Activity (SW-620 [25]): 63.72%; Activity (SW-620 [26]): 4.52%; Activity (SW-620 [27]): 2.19%; Activity (SW-620 [28]): 95.18%; Activity (SW-620 [29]): Dose-dependent effect |
